Results as given in ChEMBL document CHEMBL1156707, “Insulin-releasing activity of a series of phenylalanine derivatives” (Eur J Med Chem, 2008).

Columns and labels:
[1] = Increase in insulin releasing activity in Syrian golden hamster HIT-T15 cells at 10 uM after 1 hr relative to control; format: functional, Mesocricetus auratus
How it was run: (§1)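 Pre-incubated 1 h, then 1 h with compound at a range of concentrations in DMSO, 37 °C; solvent-matched control. Insulin in medium measured by radioimmunoassay. Mean ± sd, n = 3; EC50 is concentration giving 50% increase in insulin release.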

[2] = Increase in insulin releasing activity in Syrian golden hamster HIT-T15 cells at 100 uM after 1 hr relative to control; format: functional, Mesocricetus auratus; how it was run: as §1
[3] = Increase in insulin releasing activity in Syrian golden hamster HIT-T15 cells at 1 uM after 1 hr relative to control; format: functional, Mesocricetus auratus; how it was run: as §1
3T3-L1 [4] = test: Effect on insulin sensitizing activity in mouse 3T3-L1 cells assessed as increase in triglyceride accumulation at 1 uM after 7 days; format: functional
How it was run: (§2)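 3T3-L1 preadipocytes in DMEM/10% FBS, grown to 2 days postconfluence. Differentiation induced with insulin, 0.5 mM IBMX and dexamethasone. Compound (1 or 10 mmol/L, DMSO diluted 1000-fold) present during first 4 days of differentiation; 0.1% DMSO negative control. Day 7: oil red O staining, dye extracted with isopropanol, OD 510 nm. Three or four independent experiments.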

Rattus norvegicus [5] = test: Decrease in plasma glucose level in Sprague-Dawley rat at 3 mg/kg, po after 120 mins relative to control; format: functional; parameters: scale not given: the % may be the effect or the level left
How it was run: (§3)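 Normal SD rats (180–220 g), fasted overnight, 8–10 per group. Single oral dose 3 mg/kg in 0.5% CMC-Na vehicle, then oral glucose 2.5 g/kg immediately after. Caudal-vein blood drawn before dosing and at 15, 30, 60, 120, 180 min. Serum glucose measured by glucose oxidase method. Reported as % decrease versus vehicle control group.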

Rattus norvegicus [6] = test: Decrease in plasma glucose level in Sprague-Dawley rat at 3 mg/kg, po after 15 mins relative to control; format: functional; parameters: scale not given: the % may be the effect or the level left; how it was run: as §3
Rattus norvegicus [7] = test: Decrease in plasma glucose level in Sprague-Dawley rat at 3 mg/kg, po after 30 mins relative to control; format: functional; parameters: scale not given: the % may be the effect or the level left; how it was run: as §3
Rattus norvegicus [8] = test: Decrease in plasma glucose level in Sprague-Dawley rat at 3 mg/kg, po after 180 mins relative to control; format: functional; parameters: scale not given: the % may be the effect or the level left; how it was run: as §3
Rattus norvegicus [9] = test: Decrease in plasma glucose level in Sprague-Dawley rat at 3 mg/kg, po after 60 mins relative to control; format: functional; parameters: scale not given: the % may be the effect or the level left; how it was run: as §3
3T3-L1 [10] = test: Effect on insulin sensitizing activity in mouse 3T3-L1 cells assessed as increase in triglyceride accumulation at 10 uM after 7 days; format: functional; how it was run: as §2
[11] = Increase in insulin releasing activity in Syrian golden hamster HIT-T15 cells after 1 hr; format: functional, cell-based, Mesocricetus auratus; how it was run: as §1

CC(C)[C@H]1CC[C@H](C(=O)N[C@@H](Cc2ccc(OCCN(C)c3ccccn3)cc2)C(=O)O)CC1
Activity [1]: 41.5%
Activity [2]: 83.7%
Activity [3]: 26%

CC(C)[C@H]1CC[C@H](C(=O)N[C@H](Cc2ccc(OCCN(C)c3nc4ccccc4o3)cc2)C(=O)O)CC1
Activity [1]: 81.7%
Activity [2]: 145.1%
Activity [3]: 24.8%

Cc1oc(-c2ccccc2)nc1CCOc1ccc(C[C@H](NC(=O)[C@H]2CC[C@H](C(C)C)CC2)C(=O)O)cc1
Activity (3T3-L1 [4]): 38.14%
Activity (Rattus norvegicus [5]): 11.3%
Activity (Rattus norvegicus [6]): 4.73%
Activity (Rattus norvegicus [7]): 8.51%
Activity (Rattus norvegicus [8]): 2.07%
Activity [1]: 131.2%
Activity [2]: 329.2%
Activity (Rattus norvegicus [9]): 4.47%
Activity [3]: 68.5%
Activity (3T3-L1 [10]): 46.01%
EC50 [11]: 540 nM

CC(C)[C@H]1CC[C@H](C(=O)N[C@@H](Cc2ccc(OCc3ccccc3)cc2)C(=O)O)CC1
Activity [1]: 147.5%
Activity [2]: 225.9%
Activity [3]: 53.1%
EC50 [11]: 1050 nM

CC(C)[C@H]1CC[C@H](C(=O)N[C@@H](Cc2ccc(O)cc2)C(=O)O)CC1
Activity [1]: 35.4%
Activity [2]: 64.8%
Activity [3]: 17.5%

CC(C)[C@H]1CC[C@H](C(=O)N[C@H](Cc2ccc(OCc3ccc(C(F)(F)F)cc3)cc2)C(=O)O)CC1
Activity [1]: 85.6%
Activity [2]: 152.1%
Activity [3]: 29.8%

CCCCOc1ccc(C[C@@H](NC(=O)[C@H]2CC[C@H](C(C)C)CC2)C(=O)O)cc1
Activity [1]: 107.1%
Activity [2]: 261.6%
Activity [3]: 58.9%
EC50 [11]: 650 nM

Cc1oc(-c2ccccc2)nc1CCOc1ccc(C[C@@H](NC(=O)[C@H]2CC[C@H](C(C)C)CC2)C(=O)O)cc1
Activity (Rattus norvegicus [5]): 17.3%
Activity (Rattus norvegicus [6]): 21.2%
Activity (Rattus norvegicus [7]): 36.4%
Activity (Rattus norvegicus [8]): 11.4%
Activity [1]: 200.9%
Activity [2]: 487.4%
Activity (Rattus norvegicus [9]): 33.7%
Activity [3]: 105.2%
EC50 [11]: 120 nM

CCCCOc1ccc(C[C@H](NC(=O)[C@H]2CC[C@H](C(C)C)CC2)C(=O)O)cc1
Activity [1]: 136.7%
Activity [2]: 326.2%
Activity [3]: 73.4%
EC50 [11]: 550 nM

O=C(O)[C@H](CC(=O)N1C[C@H]2CCCC[C@H]2C1)Cc1ccccc1 [MITIGLINIDE]
Activity (Rattus norvegicus [5]): 87.3%
Activity (Rattus norvegicus [6]): 16.5%
Activity (Rattus norvegicus [7]): 36.2%
Activity (Rattus norvegicus [8]): 70.3%
Activity [1]: 66%
Activity [2]: 120%
Activity (Rattus norvegicus [9]): 61.7%
Activity [3]: 52.5%
EC50 [11]: 708 nM

CC(C)[C@H]1CC[C@H](C(=O)N[C@H](Cc2ccc(OCCN(C)c3ccccn3)cc2)C(=O)O)CC1
Activity [1]: 36.2%
Activity [2]: 59.4%
Activity [3]: 24.4%

CCOc1ccc(C[C@@H](NC(=O)[C@H]2CC[C@H](C(C)C)CC2)C(=O)O)cc1
Activity [1]: 107.3%
Activity [2]: 183.8%
Activity [3]: 76.2%
EC50 [11]: 260 nM

CC(C)[C@H]1CC[C@H](C(=O)N[C@@H](Cc2ccccc2)C(=O)O)CC1 [(S)-NATEGLINIDE]
Activity [1]: 35.3%
Activity [2]: 61.1%
Activity [3]: 26.4%

CC(C)[C@H]1CC[C@H](C(=O)N[C@@H](Cc2ccc(OCc3ccc(C(F)(F)F)cc3)cc2)C(=O)O)CC1
Activity [1]: 76.7%
Activity [2]: 156.9%
Activity [3]: 47.9%

CC(C)[C@H]1CC[C@H](C(=O)N[C@@H](Cc2ccc(OCCn3ccc4ccccc43)cc2)C(=O)O)CC1
Activity [1]: 74.9%
Activity [2]: 146.6%
Activity [3]: 35.7%

CC(C)[C@H]1CC[C@H](C(=O)N[C@H](Cc2ccc(OCCn3ccc4ccccc43)cc2)C(=O)O)CC1
Activity [1]: 58.8%
Activity [2]: 112%
Activity [3]: 37.8%

CC(C)[C@H]1CC[C@H](C(=O)N[C@H](Cc2ccccc2)C(=O)O)CC1 [NATEGLINIDE]
Activity [1]: 66.8%
Activity [2]: 124.3%
Activity [3]: 36.3%
EC50 [11]: 7590 nM

CC(C)[C@H]1CC[C@H](C(=O)N[C@H](Cc2ccc(OCc3ccccc3)cc2)C(=O)O)CC1
Activity [1]: 94.4%
Activity [2]: 171.1%
Activity [3]: 38.9%
EC50 [11]: 2820 nM

CC(C)[C@H]1CC[C@H](C(=O)N[C@H](Cc2ccc(O)cc2)C(=O)O)CC1
Activity [1]: 69.6%
Activity [2]: 122.2%
Activity [3]: 34.2%

CCOc1ccc(C[C@H](NC(=O)[C@H]2CC[C@H](C(C)C)CC2)C(=O)O)cc1
Activity [1]: 99.9%
Activity [2]: 151.3%
Activity [3]: 55.8%
EC50 [11]: 960 nM

CN(CCOc1ccc(CC2SC(=O)NC2=O)cc1)c1ccccn1 (configuration not stated) [ROSIGLITAZONE]
Activity (3T3-L1 [4]): 38.8%
Activity (3T3-L1 [10]): 35.87%

CC(C)[C@H]1CC[C@H](C(=O)N[C@@H](Cc2ccc(OCCN(C)c3nc4ccccc4o3)cc2)C(=O)O)CC1
Activity [1]: 72.8%
Activity [2]: 126.9%
Activity [3]: 35.5%
